Here are results for two substances from PMC10682124 (Materials Today Bio, 2023).

In series [1] the test system is SR Ca^2+ overload related tachyarrhythmias in CPVT. Particulars: cited from earlier work.
The test system of series [2] is ICR mice. Nature of the series: Blood biochemical examinations. Particulars: i.v. 5 mg/kg OpiCa1 equivalent, 12 h, n = 6. The series is classed as in vivo. In outline:
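Blood was drawn from the inner canthus into anticoagulant tubes 12 h after dosing and assayed for ALT, AST, CK, CK-MB, LDH, creatinine and uric acid. Data are mean ± SD; two-group comparisons used two-tailed Mann-Whitney tests.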

The target of series [3] is RyRs. Particulars: read-out: affinity between OpiCa1 and RyRs; cited from earlier work.
Series [4] relates to cardiac tissue. The experiment in a line: Cardiac immunohistochemistry with OpiCa1 polyclonal antibody. It counts as in vivo. Particulars: mice, 12 h, self-prepared OpiCa1 polyclonal antibody, n = 6; in words.
In series [5] the test system is H9C2 cells. The experiment in a line: Flow cytometry, Annexin V-FITC / propidium iodide apoptosis. It counts as cell-based, rat. Particulars: 100 μM OpiCa1, 12 h, Annexin V-FITC/PI flow cytometry.
In series [6] the test system is ICR mice. Nature of the series: H&E staining pathological examination of heart. It counts as in vivo. The settings on record: 12 h after intravenous injection, n = 6. In outline: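 Twelve hours after intravenous dosing (test compound at 5 mg/kg peptide equivalent, free peptide, empty carrier or control; n = 6), heart tissue was fixed in 4 % paraformaldehyde. It then underwent routine hematoxylin-eosin staining for histopathological examination.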

A short description of series [7]: Plasma OpiCa1 concentration in vivo by ELISA. Particulars: mice, injection of free OpiCa1 5 mg/kg. On the technique in general: In an ELISA, binding on a coated surface is turned into a signal by an enzyme label.

Imperacalcin: the “antagonism of SR Ca^2+ overload related tachyarrhythmias” value in series [1] was “can antagonize SR Ca^2+ overload related tachyarrhythmias such as PVCs and non-sustained BVTs in CPVT”.

For the substance Opicalcin1 [OpiCa1], in series [2], the “cardiac function (CK, CK-MB, and LDH)” value is “no significant differences”; the “liver function (ALT and AST)” value was “no significant differences”; the “renal function (Crea and UA)” value is listed as “no significant differences”. Moreover, the Kd in series [3] was approximately 300 pM. The “distribution in cardiac tissue by immunohistochemistry” value in series [4] is on record as “significantly distributed in cardiac tissue”. Besides, in series [5], the “proportion of apoptotic cells” value is “about 1.5%”. For the same substance, in series [6], the “pathological examination of heart (H&E)” value is “clear myocardial fibers and stripes”. In addition, in series [7], the “time to complete disappearance from plasma” value is given as not above 48 h.
